RGS4 inh: human RGS4 inhibition | P49798 | HEK293 M3R/RGS4 inducible, Fluo-4 calcium flux; active compounds read high; triggered by carbachol at its EC20 | B-score at 10 µM | 0.45% of 310,000 active | AID 463165;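 active = B-score, a plate-corrected calcium signal, over three deviations above library mean, with baseline fluorescence within five deviations of library mean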;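 also: RGS4 expression induced by doxycycline in cells with stable M3 receptor; B-score is computed from the integrated fluorescence ratio over baseline after carbachol; higher B-score means a larger calcium signal and so more RGS4 inhibition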
Target sequence (P49798 whole entry, looked up): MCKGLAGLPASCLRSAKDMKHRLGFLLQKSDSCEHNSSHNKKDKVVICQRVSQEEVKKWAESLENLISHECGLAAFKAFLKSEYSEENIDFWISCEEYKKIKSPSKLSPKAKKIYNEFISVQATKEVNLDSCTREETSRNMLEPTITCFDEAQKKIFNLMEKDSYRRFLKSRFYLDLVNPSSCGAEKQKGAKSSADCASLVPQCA
Hep lipid drop: hepatic lipid droplet formation modulation | AML12 mouse hepatocytes, oleate lipid droplets, BODIPY imaging | inhibition, % at 6.5 µM | 0.4% of 240,000 active;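 active = lipid droplet intensity inhibited by at least 50%, with more than 500 cells counted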
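material = mouse AML12 hepatocyte cell line, fixed after treatment | also added = 100 µM oleic acid challenge | doses = compound at 6.5 µM only | schedule = overnight exposure | technique = Image-based BODIPY and DAPI two-channel analysis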
MrgX1 ag: human MrgX1 receptor agonism, primary screen. Q96LB2. MrgX1-HEK293 cells, Fluo-4 calcium fluorescence, agonist mode; active compounds read high. B-score at 10 µM. 0.44% of 310,000 active. AID 588627;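 active = calcium response B-score plate-corrected fluorescence ratio at least 3 library SD, with starting fluorescence B-score inside 5 SD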
Target sequence (Q96LB2 whole entry, looked up): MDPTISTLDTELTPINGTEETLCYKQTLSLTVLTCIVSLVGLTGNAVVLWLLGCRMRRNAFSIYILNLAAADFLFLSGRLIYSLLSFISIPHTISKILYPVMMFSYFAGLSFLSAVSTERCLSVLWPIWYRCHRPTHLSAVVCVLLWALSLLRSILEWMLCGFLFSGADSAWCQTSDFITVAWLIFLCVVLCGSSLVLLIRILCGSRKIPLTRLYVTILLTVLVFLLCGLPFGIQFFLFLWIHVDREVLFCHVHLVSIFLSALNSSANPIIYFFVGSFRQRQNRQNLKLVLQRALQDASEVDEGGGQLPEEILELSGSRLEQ
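Assay system: stable human MrgX1 HEK293 cell line. Quantity: 15,000 cells per well. Schedule: cells plated overnight, dye loaded 0.5 h 37 °C, 0.5 h room temperature. Detection: Fluo-4 NW calcium-flux fluorescence, kinetic read. Read-out basis: peak-minus-minimum fluorescence over baseline, converted to B scores. Control set: positive and negative control wells on each plate.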
MrgX1 PAM: human MrgX1 positive allosteric modulation, primary screen | B-score at 10 µM | 0.63% of 310,000 active | MrgX1-HEK293, Fluo-4 calcium flux, FDSS; active compounds read high | AID 588675;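 active = plate-corrected calcium response at least 3 library SD above typical, normal starting fluorescence, not activating the receptor alone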;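 also: compound read alongside a low EC10 to EC30 dose of BAM8-22 agonist; peak minus trough fluorescence over baseline measured at the second addition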
RGS4 act: potentiators or activators of RGS4 | HEK293 M3R/inducible RGS4, carbachol calcium flux Fluo4; active compounds read low | B-score at 10 µM | 0.92% of 310,000 active | AID 463111;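 active = B-score of the integrated calcium signal more than 4 SD below the library mean, with starting fluorescence not abnormally high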;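 also: negative B-score means reduced calcium response which marks RGS4 activation or potentiation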
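Material: M3R-expressing HEK293 line, RGS4 induced by doxycycline | Schedule: Overnight RGS4 induction, 30 min dye load 37 °C, 20 min compound RT | Measured by: Fluo4 fluorescence kinetic imaging of calcium | Read-out: Integrated calcium ratio converted to B score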
MrgX1 antagonist: human MrgX1 receptor antagonism, primary screen | 1.3% of 310,000 active | MRGX1-HEK293 calcium flux, Fluo-4, BAM8-22 antagonism; active compounds read low | B-score at 10 µM;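 active = calcium-response B-score plate-corrected more than 3 library SD below zero, starting fluorescence within 5 deviations, no agonist response on first addition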;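 also: peak minus trough fluorescence over baseline after final BAM8-22 challenge near maximal dose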
Starred values were filed as active, the others as inactive. This is a sample that favours compounds with a hit; in the whole collection about 3.8% have one here.

COc1ccc(S(=O)(=O)/N=C2/NC(=O)/C(=C\c3ccco3)S2)cc1 was read as RGS4 inh inactive, Hep lipid drop 2.8, MrgX1 ag inactive, MrgX1 PAM inactive, RGS4 act inactive and MrgX1 antagonist inactive.
`Cc1cc(NC(=O)C(C)SCC(=O)Nc2ccccc2C(C)(C)C)no1` (configuration not stated) gave RGS4 inh inactive, MrgX1 ag inactive, MrgX1 PAM inactive, RGS4 act inactive and MrgX1 antagonist inactive.
`Cc1cccc(CN2CCN(Cc3nc4c(s3)CCCC4)CC2CCO)n1` (configuration not stated) gave RGS4 inh inactive, Hep lipid drop 5.9, MrgX1 ag inactive, MrgX1 PAM inactive, RGS4 act inactive and MrgX1 antagonist inactive.
CCC1S/C(=N/N=C/c2ccco2)N(Cc2ccc(F)cc2)C1=O (configuration not stated) was read as RGS4 inh inactive, Hep lipid drop 15.2, MrgX1 ag inactive, MrgX1 PAM inactive, RGS4 act inactive and MrgX1 antagonist inactive.
`CCc1ccc2[nH]c(=O)c(-c3ccccc3)c(O)c2c1` gave RGS4 inh inactive, Hep lipid drop 7.4, MrgX1 ag inactive, MrgX1 PAM inactive, RGS4 act inactive and MrgX1 antagonist inactive.
`NS(=O)(=O)c1ccc(CCNCc2ccccc2OCc2ccc(Cl)cc2)cc1` gave RGS4 inh inactive, Hep lipid drop 0.3, MrgX1 ag inactive, MrgX1 PAM inactive, RGS4 act inactive and MrgX1 antagonist -7.22*.
COC(=O)c1onc(-c2c(Cl)cccc2Cl)c1C(=O)OC was read as RGS4 inh inactive, Hep lipid drop -8.0, MrgX1 ag inactive, MrgX1 PAM inactive, RGS4 act inactive and MrgX1 antagonist inactive.
`Brc1ccc(-c2nnc3ccc(Nc4ccccc4)nn23)cc1` gave RGS4 inh inactive, Hep lipid drop 4.4, MrgX1 ag inactive, MrgX1 PAM inactive, RGS4 act inactive and MrgX1 antagonist inactive.
`COCCn1c(C)nnc1SCC(=O)NNC(=O)c1ccc(Cl)cc1` gave RGS4 inh inactive, Hep lipid drop 1.9, MrgX1 ag inactive, MrgX1 PAM inactive, RGS4 act inactive and MrgX1 antagonist inactive.
O=C(Nc1ccc(-c2ccccc2)cc1)c1ccccc1 was read as RGS4 inh inactive, Hep lipid drop 12.6, MrgX1 ag inactive, MrgX1 PAM inactive, RGS4 act inactive and MrgX1 antagonist inactive.
`O=C1CSC(=S)N1N1C(=O)c2cccc([N+](=O)[O-])c2C1=O` gave RGS4 inh inactive, Hep lipid drop -7.8, MrgX1 ag inactive, MrgX1 PAM inactive, RGS4 act inactive and MrgX1 antagonist inactive.
OC(COc1ccccc1Cl)CN1CCN(CC(O)COc2ccccc2Cl)CC1 (configuration not stated) was read as RGS4 inh inactive, MrgX1 ag inactive, MrgX1 PAM inactive, RGS4 act -7.71* and MrgX1 antagonist inactive.
Screening O=C(O)/C=C/C(=O)NCc1ccccn1 returned RGS4 inh inactive, Hep lipid drop 6.7, MrgX1 ag inactive, MrgX1 PAM inactive, RGS4 act inactive and MrgX1 antagonist -6.71*.
Screening c1ccc(-c2nc3ccccn3c2NCc2ccc3c(c2)OCO3)cc1 returned RGS4 inh inactive, MrgX1 ag inactive, MrgX1 PAM inactive, RGS4 act inactive and MrgX1 antagonist inactive.
For COCc1ccc(C(=O)N2CCCC(N3CCN(c4ccc(F)cc4)CC3)C2)o1 (configuration not stated) the results were RGS4 inh inactive, Hep lipid drop 25.5, MrgX1 ag inactive, MrgX1 PAM inactive, RGS4 act inactive and MrgX1 antagonist inactive.
O=[N+]([O-])c1ccc2nc(NS(=O)(=O)c3ccccc3[N+](=O)[O-])sc2c1 was read as RGS4 inh inactive, Hep lipid drop 5.4, MrgX1 ag inactive, MrgX1 PAM 10.2*, RGS4 act inactive and MrgX1 antagonist inactive.
`Cn1c(=O)c2sc3c(c2n(CC(=O)Nc2ccccc2)c1=O)COC(C)(C)C3` gave RGS4 inh inactive, Hep lipid drop -4.2, MrgX1 ag inactive, MrgX1 PAM inactive, RGS4 act inactive and MrgX1 antagonist inactive.
For CCC1(C(=O)c2ccccc2)C(c2ccc([N+](=O)[O-])cc2)C1(C(=O)OC)C(=O)OC (configuration not stated) the results were RGS4 inh inactive, Hep lipid drop 7.1, MrgX1 ag 26.8*, MrgX1 PAM inactive, RGS4 act inactive and MrgX1 antagonist inactive.
For COc1ccc(/C(C)=C(\C#N)C(=O)OC(C)C)cc1OC the results were RGS4 inh inactive, Hep lipid drop -5.5, MrgX1 ag inactive, MrgX1 PAM inactive, RGS4 act inactive and MrgX1 antagonist inactive.
`Cc1ccc(/C=N/NC(=O)c2nc3nc(C)cc(C)n3n2)cc1` gave RGS4 inh inactive, Hep lipid drop 1.2, MrgX1 ag inactive, MrgX1 PAM inactive, RGS4 act inactive and MrgX1 antagonist -4.67*.
CCn1cc(C(=O)NCCCN2CCCC(C)C2)c(=O)c2cc(S(=O)(=O)N3CCc4ccccc4C3)ccc21 (configuration not stated) was read as RGS4 inh inactive, Hep lipid drop -8.1, MrgX1 ag inactive, MrgX1 PAM inactive, RGS4 act -7.2* and MrgX1 antagonist inactive.
Screening COc1cc(/C=C2/C(=O)NN(c3cccc(C)c3)C2=O)cc([N+](=O)[O-])c1O returned RGS4 inh inactive, Hep lipid drop -6.4, MrgX1 ag inactive, MrgX1 PAM inactive, RGS4 act inactive and MrgX1 antagonist -9.59*.
For Cc1c(C(=O)N2CCN(Cc3ccc4c(c3)OCO4)CC2)sc2ncnc(N3CCN(c4ccccc4F)CC3)c12 the results were RGS4 inh inactive, Hep lipid drop -17.9, MrgX1 ag inactive, MrgX1 PAM inactive, RGS4 act inactive and MrgX1 antagonist -5.37*.
Screening C[n+]1ccc(/C=C/c2c[nH]c3ccc(F)cc23)cc1 returned RGS4 inh inactive, Hep lipid drop 8.4, MrgX1 ag inactive, MrgX1 PAM inactive, RGS4 act -7.84* and MrgX1 antagonist inactive.
`CCN1/C(=C/C=C/c2sc3ccccc3[n+]2CC)Sc2ccccc21` gave RGS4 inh inactive, MrgX1 ag inactive, MrgX1 PAM inactive, RGS4 act -7.02* and MrgX1 antagonist -4.62*.
For COc1ccc(C(=O)NNC(=O)C2CCN(S(=O)(=O)c3ccc(C)cc3)CC2)cc1 the results were RGS4 inh inactive, Hep lipid drop -6.8, MrgX1 ag inactive, MrgX1 PAM inactive, RGS4 act inactive and MrgX1 antagonist inactive.
Screening C=C(C)CSc1nc2sc3c(c2c(=O)n1-c1ccc(C)cc1)CCN(C)C3 returned RGS4 inh inactive, Hep lipid drop 0.1 and RGS4 act -10.4*.
O=C(Cc1ccsc1)NNC(=O)c1ccccc1O was read as RGS4 inh inactive, MrgX1 ag inactive, MrgX1 PAM inactive, RGS4 act inactive and MrgX1 antagonist inactive.

Source: PubChem BioAssay (several laboratories)
